These results are taken from ChEMBL document CHEMBL1641499, “Towards echinomycin mimetics by grafting quinoxaline residues on glycophane scaffolds” (Bioorg Med Chem, 2011).

SMILES strings stand for the structures. Active and inactive are the calls of the source. The calls are words filed in the database; no cut-off is given here.

Conditions in all cases: Bos taurus
The subject of experiment [1] is Calf thymus DNA. Briefly: Binding affinity to calf thymus DNA at 20 uM after 20 mins by UV spectrophotometer analysis. Format: nucleic-acid assay. An outline of the steps: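 Compound stock diluted in cuvette to 20 µM final with degassed 100 mM NaCl, 10 mM NaH2PO4, pH 7.0. Calf thymus DNA was added from stock. After each addition the sample was heated to 65 °C and cooled slowly (5 °C/min), and the UV-vis spectrum was recorded 20 min later at 25 °C. DNA concentration was set from ε260 = 6600 M−1 cm−1.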

In experiment [2] the test system is Calf thymus DNA. Kind of experiment: Binding affinity to calf thymus DNA assessed as change on melting temperature (reference value: 76 degC).
In experiment [3] the test system is Calf thymus DNA. Briefly: Binding affinity to calf thymus DNA assessed as fluorescence enhancement at 20 uM by steady state fluorescence emission spectroscopic analysis relative to control.

For `O=C1[C@H]2O[C@H](OCCC/C=C/CCCO[C@H]3O[C@H](C(=O)N(Cc4cnc5ccccc5n4)Cc4ccc(cc4)CN1Cc1cnc4ccccc4n1)[C@@H](O)[C@H](O)[C@H]3O)[C@H](O)[C@@H](O)[C@@H]2O`, in experiment [1], the outcome was Active. Besides, in experiment [2], the Tm worked out at 79 °C.
Turning to `CS[C@H]1SC[C@H]2C(=O)N(C)[C@@H](C(C)C)C(=O)OC[C@@H](NC(=O)c3cnc4ccccc4n3)C(=O)N[C@@H](C)C(=O)N(C)[C@@H]1C(=O)N(C)[C@@H](C(C)C)C(=O)OC[C@@H](NC(=O)c1cnc3ccccc3n1)C(=O)N[C@@H](C)C(=O)N2C`, the outcome in experiment [1] was Active. Also, in experiment [2], the Tm stood at 79 °C.
As to `O=C1[C@H]2O[C@H](OC/C=C/CO[C@H]3O[C@H](C(=O)N(Cc4cnc5ccccc5n4)Cc4ccc(cc4)CN1Cc1cnc4ccccc4n1)[C@@H](O)[C@H](O)[C@H]3O)[C@H](O)[C@@H](O)[C@@H]2O`, the result in experiment [1] was Active. In experiment [2], the Tm was 78 °C. The fold change (FC) in experiment [3] stood at 5.5.
Turning to `C=CCCCO[C@H]1O[C@H](C(=O)N(Cc2ccc(CN(Cc3cnc4ccccc4n3)C(=O)[C@H]3O[C@H](OCCCC=C)[C@H](O)[C@@H](O)[C@@H]3O)cc2)Cc2cnc3ccccc3n2)[C@@H](O)[C@H](O)[C@H]1O`, the result in experiment [1] was Active. Further, the Tm in experiment [2] was determined as 81 °C. The fold change (FC) in experiment [3] is 2.8.
For `C=CCO[C@H]1O[C@H](C(=O)N(Cc2ccc(CN(Cc3cnc4ccccc4n3)C(=O)[C@H]3O[C@H](OCC=C)[C@H](O)[C@@H](O)[C@@H]3O)cc2)Cc2cnc3ccccc3n2)[C@@H](O)[C@H](O)[C@H]1O`, in that order: “Active”, 79 °C and 2.8.
